# Legend:
# [1] = test system: BaF3; test: Antiproliferative activity against mouse BAF3 cell line transformed with TEL-FGFR3 construct after 48 hrs by luciferase bioluminescent assay; assay type: functional, cell-based; conditions: BaF3, 48 h
# Procedure, shortened: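 IL-3-independent BaF3 or BaF3 Tel-TK cells were grown in RPMI-1640 with 10% FBS and seeded at 4250 cells/well in 384-well plates. Compound serially diluted in DMSO was pin-transferred, followed by 48 h at 37 °C, 5% CO2. Viability was read by Bright-Glo luciferase luminescence.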
# [2] = biological target: Cytochrome P450 2C19 (Homo sapiens, UniProt P33261); test: Inhibition of CYP2C19 using CEC as substrate; assay type: ADME
# Procedure, shortened: (§1)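 Human CYP450 inhibition was measured with isoform-specific fluorogenic probe substrates: CEC for 1A2 and 2C19, MFC for 2C9, AMMC for 2D6. Incubation was at 37 °C with an NADPH-regenerating system in 384-well format. Metabolite was quantified by fluorescence, and IC50 was obtained by curve fitting.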
# [3] = biological target: T1, Cytochrome P450 3A4 (Homo sapiens, UniProt P08684); test: Inhibition of CYP3A4 using BFC as substrate
# [4] = biological target: T1, Cytochrome P450 3A4; test: Inhibition of CYP3A4 using DBF as substrate
# [5] = biological target: Cytochrome P450 2C9 (Homo sapiens, UniProt P11712); test: Inhibition of CYP2C9 using MFC as substrate; assay type: ADME; procedure, shortened: as §1
# [6] = biological target: Cytochrome P450 2D6 (Homo sapiens, UniProt P10635); test: Inhibition of CYP2D6 using AMMC as substrate; assay type: ADME; procedure, shortened: as §1
# [7] = biological target: T2, Cytochrome P450 1A2 (Homo sapiens, UniProt P05177); test: Inhibition of CYP1A2 using CEC as substrate; assay type: ADME; procedure, shortened: as §1
# T2 sequence (P05177 whole entry): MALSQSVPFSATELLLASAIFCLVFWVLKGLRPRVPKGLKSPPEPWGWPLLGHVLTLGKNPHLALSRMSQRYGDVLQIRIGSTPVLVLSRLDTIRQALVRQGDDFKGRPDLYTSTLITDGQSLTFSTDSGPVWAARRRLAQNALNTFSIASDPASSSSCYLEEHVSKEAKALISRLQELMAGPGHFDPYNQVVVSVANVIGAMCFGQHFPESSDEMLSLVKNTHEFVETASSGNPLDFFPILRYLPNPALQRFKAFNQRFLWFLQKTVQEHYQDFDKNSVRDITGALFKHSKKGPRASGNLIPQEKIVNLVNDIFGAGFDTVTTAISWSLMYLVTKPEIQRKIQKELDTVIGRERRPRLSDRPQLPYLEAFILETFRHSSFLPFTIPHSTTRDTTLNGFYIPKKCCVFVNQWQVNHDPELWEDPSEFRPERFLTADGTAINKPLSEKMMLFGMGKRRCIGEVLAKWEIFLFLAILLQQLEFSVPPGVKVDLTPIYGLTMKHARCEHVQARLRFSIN
# Cytochrome P450 2D6, sequence (P10635 whole entry): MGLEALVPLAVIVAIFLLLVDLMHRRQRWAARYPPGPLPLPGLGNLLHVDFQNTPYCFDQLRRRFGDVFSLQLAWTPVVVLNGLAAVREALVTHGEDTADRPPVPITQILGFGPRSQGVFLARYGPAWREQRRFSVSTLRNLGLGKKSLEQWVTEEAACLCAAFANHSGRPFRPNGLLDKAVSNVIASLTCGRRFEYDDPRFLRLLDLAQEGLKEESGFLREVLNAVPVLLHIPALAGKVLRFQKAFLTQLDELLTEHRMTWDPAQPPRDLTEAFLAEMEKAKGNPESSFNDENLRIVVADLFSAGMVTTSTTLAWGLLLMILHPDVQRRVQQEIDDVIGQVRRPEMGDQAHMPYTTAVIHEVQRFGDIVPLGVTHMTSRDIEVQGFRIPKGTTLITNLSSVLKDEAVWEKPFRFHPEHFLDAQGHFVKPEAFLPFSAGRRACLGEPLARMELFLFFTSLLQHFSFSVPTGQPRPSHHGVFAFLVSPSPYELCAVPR
# T1 sequence (P08684 whole entry): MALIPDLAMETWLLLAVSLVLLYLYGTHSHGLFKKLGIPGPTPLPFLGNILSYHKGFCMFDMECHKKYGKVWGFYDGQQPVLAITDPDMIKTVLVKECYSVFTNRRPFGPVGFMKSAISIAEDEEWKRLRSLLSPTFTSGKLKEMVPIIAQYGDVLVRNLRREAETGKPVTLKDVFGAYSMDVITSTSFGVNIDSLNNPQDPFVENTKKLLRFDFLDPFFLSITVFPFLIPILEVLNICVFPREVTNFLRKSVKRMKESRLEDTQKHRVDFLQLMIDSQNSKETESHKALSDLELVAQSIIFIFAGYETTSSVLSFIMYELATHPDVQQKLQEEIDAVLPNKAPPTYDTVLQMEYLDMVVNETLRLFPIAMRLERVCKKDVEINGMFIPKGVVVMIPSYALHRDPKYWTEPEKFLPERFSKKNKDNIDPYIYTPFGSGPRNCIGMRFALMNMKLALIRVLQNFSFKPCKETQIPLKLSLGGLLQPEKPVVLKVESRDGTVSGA
# Cytochrome P450 2C9, sequence (P11712 whole entry): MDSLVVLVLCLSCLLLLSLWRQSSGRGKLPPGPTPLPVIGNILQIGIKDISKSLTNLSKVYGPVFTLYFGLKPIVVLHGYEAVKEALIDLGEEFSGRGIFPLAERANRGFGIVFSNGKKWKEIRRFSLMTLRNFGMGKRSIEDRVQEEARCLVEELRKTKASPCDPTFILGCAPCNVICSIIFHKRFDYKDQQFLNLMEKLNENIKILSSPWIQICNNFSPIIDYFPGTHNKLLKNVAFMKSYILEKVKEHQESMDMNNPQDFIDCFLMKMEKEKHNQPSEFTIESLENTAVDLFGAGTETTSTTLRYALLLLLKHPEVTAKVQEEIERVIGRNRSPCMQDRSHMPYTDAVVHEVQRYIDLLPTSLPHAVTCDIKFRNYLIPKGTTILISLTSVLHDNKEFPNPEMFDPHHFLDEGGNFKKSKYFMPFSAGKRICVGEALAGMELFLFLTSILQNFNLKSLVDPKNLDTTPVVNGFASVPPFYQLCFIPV
# Cytochrome P450 2C19, sequence (P33261 whole entry, canonical isoform): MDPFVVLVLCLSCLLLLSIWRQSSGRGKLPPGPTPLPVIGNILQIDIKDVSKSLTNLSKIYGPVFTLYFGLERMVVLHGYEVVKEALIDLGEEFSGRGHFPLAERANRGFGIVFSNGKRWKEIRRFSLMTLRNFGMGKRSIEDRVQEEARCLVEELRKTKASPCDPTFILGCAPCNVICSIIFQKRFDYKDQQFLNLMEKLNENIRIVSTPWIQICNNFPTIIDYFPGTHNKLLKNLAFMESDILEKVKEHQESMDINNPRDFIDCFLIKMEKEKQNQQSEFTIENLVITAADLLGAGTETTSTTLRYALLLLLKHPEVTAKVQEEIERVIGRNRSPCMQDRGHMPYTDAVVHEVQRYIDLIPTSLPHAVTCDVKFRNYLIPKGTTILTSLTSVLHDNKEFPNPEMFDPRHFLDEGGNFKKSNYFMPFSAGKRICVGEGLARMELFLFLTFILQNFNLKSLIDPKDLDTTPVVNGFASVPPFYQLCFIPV
Compound,IC50 [1] [nM],IC50 [2] [nM],IC50 [3] [nM],IC50 [4] [nM],IC50 [5] [nM],IC50 [6] [nM],IC50 [7] [nM]
CCN(C(=O)Nc1cc(OC)cc(OC)c1Cl)c1cc(Nc2ccc(N3CCN(C)CC3)cc2)ncn1,750,,,,,,
COc1cc(NC(=O)N(C)c2cc(Nc3ccc(N4CCN(C)CC4)cc3)ncn2)cc(OC)c1,1510,,,,,,
COc1cc(NC(=O)N(C)c2cc(Nc3ccc(N4CCN(C)CC4)cc3)ncn2)c(Cl)c(OC)c1,635,,,,,,
COc1cc(NC(=O)Nc2cc(Nc3ccc(N4CCN(C)CC4)cc3)ncn2)c(Cl)c(OC)c1,832,,,,,,
COc1ccc(Cl)c(NC(=O)Nc2cc(Nc3ccc(N4CCN(C)CC4)cc3)ncn2)c1,2220,,,,,,
COc1ccc(Cl)c(NC(=O)Nc2cc(Nc3ccc(N4CCN(C)CC4)cc3)ncn2)c1Cl,126,,,,,,
COc1ccc(Cl)c(NC(=O)N(C)c2cc(Nc3ccc(N4CCN(C)CC4)cc3)ncn2)c1Cl,118,,,,,,
COc1cc(OC)c(Cl)c(NC(=O)N(C)c2cc(Nc3cccc(N4CCN(C)CC4)c3)ncn2)c1Cl,2,900,1100,> 10000,1700,> 10000,> 10000
COc1cc(OC)c(Cl)c(NC(=O)N(C)c2cc(Nc3ccc(OCCN4CCCC4)cc3)ncn2)c1Cl,28,> 10000,> 10000,2500,> 10000,> 10000,> 10000
COc1cc(OC)c(Cl)c(NC(=O)N(C)c2cc(Nc3ccc(CCCN(C)C)cc3)ncn2)c1Cl,27,3600,1000,> 10000,> 10000,> 10000,> 10000
CCN1CCC(c2ccc(Nc3cc(N(C)C(=O)Nc4c(Cl)c(OC)cc(OC)c4Cl)ncn3)cc2)CC1,14,1100,1200,6000,4000,> 10000,> 10000
COc1cc(OC)c(Cl)c(NC(=O)N(C)c2cc(Nc3cccc(CN4CCN(C)CC4)c3)ncn2)c1Cl,14,300,500,> 10000,> 10000,> 10000,7000
COc1cc(OC)c(Cl)c(NC(=O)N(C)c2cc(Nc3cccc(CN(C)C)c3)ncn2)c1Cl,11,1400,,,> 10000,> 10000,> 10000
